{"source": "ChEMBL document CHEMBL1806459", "about": "“Discovery of N-(1-ethylpropyl)-[3-methoxy-5-(2-methoxy-4-trifluoromethoxyphenyl)-6-methyl-pyrazin-2-yl]amine 59 (NGD 98-2): an orally active corticotropin releasing factor-1 (CRF-1) receptor antagonist” (J Med Chem, 2011)", "key": {"[1]": {"assay": "Inhibition of NMDA receptor at 4 uM", "how_it_was_run": "(§1)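 Selectivity panel of 69 targets, test compound at 4 μM, a level set by aqueous solubility limits; percent inhibition recorded per target.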"}, "[2]": {"assay": "Inhibition of Opiate receptor at 4 uM", "how_it_was_run": "(§2)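 Single-concentration screen within a 69-target selectivity panel. The test concentration was 4 μM, a level set by the compound's limited aqueous solubility.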"}, "[3]": {"assay": "Inhibition of DHP calcium channel at 4 uM", "how_it_was_run": "as §1"}, "[4]": {"target": "B2 bradykinin receptor (Homo sapiens) (UniProt P30411)", "sequence (P30411 whole entry)": "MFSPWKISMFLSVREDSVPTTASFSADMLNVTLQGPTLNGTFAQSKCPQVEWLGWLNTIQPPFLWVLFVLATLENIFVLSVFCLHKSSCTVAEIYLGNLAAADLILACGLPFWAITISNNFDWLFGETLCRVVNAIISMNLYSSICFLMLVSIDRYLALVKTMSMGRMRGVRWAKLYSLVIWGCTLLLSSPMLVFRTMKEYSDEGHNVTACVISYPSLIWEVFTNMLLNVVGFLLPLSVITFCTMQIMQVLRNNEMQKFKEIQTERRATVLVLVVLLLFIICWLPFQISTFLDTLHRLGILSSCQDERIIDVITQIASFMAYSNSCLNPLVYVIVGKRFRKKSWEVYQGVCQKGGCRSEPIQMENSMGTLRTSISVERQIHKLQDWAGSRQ", "assay": "Inhibition of bradykinin B2 receptor at 4 uM", "how_it_was_run": "as §2"}, "[5]": {"system": "Rattus norvegicus", "assay": "Toxicity in Sprague-Dawley rat assessed as effect on vertical activity at 30 mg/kg, po measured after 3 hrs for 1 hr", "format": "organism-based", "design": "dose 30 mg/kg, route oral", "settings": "in vivo", "how_it_was_run": "(§3)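 Rats not habituated to the test environment, dosed orally at 3, 10 and 30 mg/kg. Spontaneous locomotor activity recorded after dosing: horizontal activity as movement time, plus vertical activity (rearing). Test run to exclude sedation.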"}, "[6]": {"system": "Rattus norvegicus", "assay": "Toxicity in Sprague-Dawley rat assessed as effect on horizontal movement at 10 mg/kg, po measured after 3 hrs for 1 hr", "format": "organism-based", "design": "dose 10 mg/kg, route oral", "settings": "in vivo", "how_it_was_run": "as §3"}, "[7]": {"target": "Histamine H1 receptor (Homo sapiens) (UniProt P35367)", "sequence (P35367 whole entry)": "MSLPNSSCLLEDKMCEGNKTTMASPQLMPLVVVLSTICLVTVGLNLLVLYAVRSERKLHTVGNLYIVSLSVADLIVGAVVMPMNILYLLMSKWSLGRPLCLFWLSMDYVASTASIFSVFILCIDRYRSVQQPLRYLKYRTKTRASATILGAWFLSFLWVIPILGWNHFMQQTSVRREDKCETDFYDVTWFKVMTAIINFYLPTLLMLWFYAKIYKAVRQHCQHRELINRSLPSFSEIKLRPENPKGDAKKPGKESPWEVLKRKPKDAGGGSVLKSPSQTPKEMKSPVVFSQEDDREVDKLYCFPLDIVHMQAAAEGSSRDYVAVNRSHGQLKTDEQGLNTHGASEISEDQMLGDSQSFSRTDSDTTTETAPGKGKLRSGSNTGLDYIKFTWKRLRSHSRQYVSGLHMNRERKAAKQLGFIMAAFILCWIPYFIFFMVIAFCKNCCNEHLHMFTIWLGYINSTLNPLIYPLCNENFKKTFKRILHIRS", "assay": "Inhibition of Histamine H1 receptor at 4 uM", "how_it_was_run": "as §1"}, "[8]": {"assay": "Clearance in rat at 10 mg/kg, po", "format": "ADME, organism-based", "design": "dose 10 mg/kg, route oral", "settings": "in vivo"}, "[9]": {"target": "Sodium- and chloride-dependent betaine transporter (Homo sapiens) (UniProt P48065)", "sequence (P48065 whole entry)": "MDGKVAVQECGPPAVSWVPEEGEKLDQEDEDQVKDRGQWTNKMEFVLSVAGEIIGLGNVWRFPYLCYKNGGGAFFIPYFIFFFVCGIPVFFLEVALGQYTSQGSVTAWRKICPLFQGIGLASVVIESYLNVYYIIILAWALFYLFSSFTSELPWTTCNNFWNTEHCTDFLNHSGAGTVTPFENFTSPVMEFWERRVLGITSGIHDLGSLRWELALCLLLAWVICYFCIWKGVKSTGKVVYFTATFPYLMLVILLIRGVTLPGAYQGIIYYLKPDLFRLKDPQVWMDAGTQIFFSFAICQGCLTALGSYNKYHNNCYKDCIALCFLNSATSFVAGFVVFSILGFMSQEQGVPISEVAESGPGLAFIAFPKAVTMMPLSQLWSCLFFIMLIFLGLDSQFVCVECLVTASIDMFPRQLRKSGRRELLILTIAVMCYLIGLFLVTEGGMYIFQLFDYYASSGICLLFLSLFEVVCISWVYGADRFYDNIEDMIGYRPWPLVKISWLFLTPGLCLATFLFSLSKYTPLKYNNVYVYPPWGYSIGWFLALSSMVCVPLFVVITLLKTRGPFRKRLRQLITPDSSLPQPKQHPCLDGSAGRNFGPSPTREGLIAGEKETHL", "assay": "Inhibition of GABA transporter at 4 uM", "how_it_was_run": "as §1"}, "[10]": {"assay": "Half life in rat at 10 mg/kg, po", "format": "ADME, organism-based", "design": "dose 10 mg/kg, route oral", "settings": "in vivo"}, "[11]": {"assay": "Inhibition of Sigma opiate receptor at 4 uM", "how_it_was_run": "as §2"}, "[12]": {"target": "Vasoactive intestinal polypeptide receptor 1 (Homo sapiens) (UniProt P32241)", "sequence (P32241 whole entry)": "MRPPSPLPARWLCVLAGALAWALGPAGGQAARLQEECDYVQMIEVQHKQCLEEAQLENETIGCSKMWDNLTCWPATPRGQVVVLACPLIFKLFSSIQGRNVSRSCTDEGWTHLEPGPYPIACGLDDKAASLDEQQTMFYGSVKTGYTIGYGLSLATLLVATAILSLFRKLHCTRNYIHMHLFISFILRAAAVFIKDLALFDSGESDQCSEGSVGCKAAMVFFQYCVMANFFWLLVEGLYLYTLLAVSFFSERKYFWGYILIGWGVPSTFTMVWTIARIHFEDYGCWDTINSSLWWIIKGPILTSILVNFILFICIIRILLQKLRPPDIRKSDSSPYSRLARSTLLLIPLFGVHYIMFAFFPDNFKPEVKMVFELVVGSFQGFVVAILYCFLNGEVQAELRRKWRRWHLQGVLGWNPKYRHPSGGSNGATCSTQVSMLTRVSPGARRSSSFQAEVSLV", "assay": "Inhibition of VPAC1 receptor at 4 uM", "how_it_was_run": "as §2"}, "[13]": {"target": "Platelet-activating factor receptor (Homo sapiens) (UniProt P25105)", "sequence (P25105 whole entry)": "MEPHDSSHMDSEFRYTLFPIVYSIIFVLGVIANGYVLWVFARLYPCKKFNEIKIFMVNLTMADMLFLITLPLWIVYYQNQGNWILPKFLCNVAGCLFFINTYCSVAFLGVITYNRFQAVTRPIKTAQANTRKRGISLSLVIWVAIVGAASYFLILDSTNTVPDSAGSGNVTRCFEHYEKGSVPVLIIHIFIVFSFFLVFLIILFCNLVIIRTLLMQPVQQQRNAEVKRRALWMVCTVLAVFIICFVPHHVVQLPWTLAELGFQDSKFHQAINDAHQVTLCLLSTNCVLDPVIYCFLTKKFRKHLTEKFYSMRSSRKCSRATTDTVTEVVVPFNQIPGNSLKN", "assay": "Inhibition of Platelet activating factor receptor at 4 uM", "how_it_was_run": "as §2"}, "[14]": {"system": "Rattus norvegicus", "assay": "Volume of distribution at steady state in rat at 10 mg/kg, po", "format": "ADME, organism-based", "design": "dose 10 mg/kg, route oral", "settings": "in vivo", "how_it_was_run": "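Rat pharmacokinetics: compounds given iv (1 or 3 mg/kg) and po (5 or 10 mg/kg) in 2% Vitamin E TPGS (tocopheryl polyethylene glycol 1000 succinate). Plasma sampled over 24 h for Cmax, Tmax, AUC0–24 h, T1/2, clearance, Vss and oral bioavailability. Brain to plasma ratio also measured.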"}, "[15]": {"target": "Alpha-1A adrenergic receptor (Homo sapiens) (UniProt P35348)", "sequence (P35348 whole entry)": "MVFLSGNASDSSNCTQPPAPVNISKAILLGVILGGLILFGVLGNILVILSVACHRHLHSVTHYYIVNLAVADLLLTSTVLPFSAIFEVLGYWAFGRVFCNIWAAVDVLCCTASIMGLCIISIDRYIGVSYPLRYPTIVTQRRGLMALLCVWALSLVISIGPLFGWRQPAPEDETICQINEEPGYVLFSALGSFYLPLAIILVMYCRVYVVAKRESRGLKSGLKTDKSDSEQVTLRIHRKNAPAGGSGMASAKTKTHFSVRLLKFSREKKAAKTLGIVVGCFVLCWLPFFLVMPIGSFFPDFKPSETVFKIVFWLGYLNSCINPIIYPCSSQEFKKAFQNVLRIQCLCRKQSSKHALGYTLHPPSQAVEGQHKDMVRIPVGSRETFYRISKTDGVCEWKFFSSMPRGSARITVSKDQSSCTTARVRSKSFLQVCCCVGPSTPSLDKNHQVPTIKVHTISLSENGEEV", "assay": "Inhibition of adrenergic alpha 1 receptor at 4 uM", "how_it_was_run": "as §2"}, "[16]": {"assay": "Half life in human microsomes", "format": "ADME, Microsome", "how_it_was_run": "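Stability in human or rat liver microsomes; half-life (T1/2, min) of compound turnover reported.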"}}, "data": [{"smiles": "CCC(CC)Nc1nc(C)c(-c2ccc(OC(F)(F)F)cc2OC)nc1OC", "values": [{"measurement": "inhibition", "setting": "[1]", "result": "> 16", "unit": "%"}, {"measurement": "inhibition", "setting": "[2]", "result": "> 16", "unit": "%"}, {"measurement": "inhibition", "setting": "[3]", "result": "> 16", "unit": "%"}, {"measurement": "inhibition", "setting": "[4]", "result": "> 16", "unit": "%"}, {"measurement": "Activity", "setting": "[5]", "result": "Non-toxic"}, {"measurement": "Activity", "setting": "[6]", "result": "Non-toxic"}, {"measurement": "inhibition", "setting": "[7]", "result": "> 16", "unit": "%"}, {"measurement": "CL/F", "setting": "[8]", "result": 12, "unit": "mL/min/kg"}, {"measurement": "inhibition", "setting": "[9]", "result": "> 16", "unit": "%"}, {"measurement": "half-life", "setting": "[10]", "result": 8.4, "unit": "h"}, {"measurement": "inhibition", "setting": "[11]", "result": "> 16", "unit": "%"}, {"measurement": "inhibition", "setting": "[12]", "result": "> 16", "unit": "%"}, {"measurement": "inhibition", "setting": "[13]", "result": "> 16", "unit": "%"}, {"measurement": "Vdss", "setting": "[14]", "result": 7.8, "unit": "L/kg"}, {"measurement": "inhibition", "setting": "[15]", "result": "> 16", "unit": "%"}, {"measurement": "half-life", "setting": "[16]", "result": 2, "unit": "h"}]}]}
